From ChEMBL document CHEMBL1212776, “Novel ambler class A carbapenem-hydrolyzing beta-lactamase from a Pseudomonas fluorescens isolate from the Seine River, Paris, France” (Antimicrob Agents Chemother, 2010)
Converted amounts (≈) assume the structure as drawn.

Columns and labels:
Pseudomonas fluorescens [1] = assay: Antimicrobial activity against Pseudomonas fluorescens isolate PF-1 expressing beta-lactamase BIC-1 by Etest; assay type: functional
Outline: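 MIC for isolate PF-1 by Etest, interpreted per CLSI recommendations. Cultures grown in Trypticase soy broth, 37°C, 18 h.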

Escherichia coli [2] = assay: Antimicrobial activity against Escherichia coli DH10B harbouring recombinant plasmid pSau1 expressing beta-lactamase BIC-1 from Pseudomonas fluorescens PF-1 by Etest; assay type: functional
Escherichia coli [3] = assay: Antimicrobial activity against Escherichia coli DH10B by Etest; assay type: functional
Outline: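 MIC by Etest, interpreted per CLSI recommendations. Reference strain E. coli DH10B without recombinant plasmid; cultures grown in Trypticase soy broth at 37°C for 18 h.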

Pseudomonas fluorescens [4] = assay: Activity at Pseudomonas fluorescens PF-1 beta-lactamase BIC-1 expressed in Escherichia coli DH10B carrying pSau1
Pseudomonas fluorescens [5] = assay: Antimicrobial activity against Pseudomonas fluorescens isolate PF-1 expressing beta-lactamase BIC-1 by Etest in presence of 4 ug/ml of clavulanic acid; assay type: functional
Outline: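 MIC for isolate PF-1 by Etest, with clavulanic acid held at a fixed 4 μg/ml and the β-lactam varied. Interpreted per CLSI recommendations.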

Escherichia coli [6] = assay: Antimicrobial activity against Escherichia coli DH10B harbouring recombinant plasmid pSau1 expressing beta-lactamase BIC-1 from Pseudomonas fluorescens PF-1 by Etest in presence of 4 ug/ml of clavulanic acid; assay type: functional
Escherichia coli [7] = assay: Antimicrobial activity against Escherichia coli DH10B by Etest in presence of 4 ug/ml of clavulanic acid; assay type: functional
Outline: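 Etest MIC with clavulanic acid held at a fixed 4 μg/ml alongside the β-lactam, read per CLSI recommendations. Strain E. coli DH10B; cultures grown in TS broth at 37°C for 18 h.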

[8] = substrate: CC(=O)OCC1=C(C(=O)O)N2C(=O)[C@@H](NC(=O)Cc3cccs3)[C@H]2SC1; assay: (§1) Ratio of Kcat to Km of Pseudomonas fluorescens PF-1 beta-lactamase BIC-1 expressed in Escherichia coli DH10B using nitrocefin hydrolysis
Outline: (§2)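 Cells from overnight 37°C TS broth culture with amoxicillin and kanamycin were sonicated. Enzyme purified by S-Sepharose (malonate pH 6.1), then Q-Sepharose (bis-Tris pH 7.2, 0–500 mM NaCl gradient), and dialyzed into 50 mM sodium phosphate pH 7. kcat and Km measured on the purified enzyme. Values are means of three independent experiments; SD within 10%.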

[9] = substrate: CC1(C)S[C@@H]2[C@H](NC(=O)Cc3ccccc3)C(=O)N2[C@H]1C(=O)O; assay: as §1; outline: as §2
[10] = substrate: CC1(C)S[C@@H]2[C@H](NC(=O)[C@H](C(=O)O)c3ccsc3)C(=O)N2[C@H]1C(=O)O; assay: as §1; outline: as §2
[11] = substrate: CC1(C)S[C@@H]2[C@H](NC(=O)[C@H](N)c3ccccc3)C(=O)N2[C@H]1C(=O)O; assay: as §1; outline: as §2
[12] = substrate: CCN1CCN(C(=O)N[C@@H](C(=O)N[C@@H]2C(=O)N3[C@@H]2SC(C)(C)[C@@H]3C(=O)O)c2ccccc2)C(=O)C1=O; assay: as §1; outline: as §2
[13] = substrate: CO/N=C(\C(=O)N[C@@H]1C(=O)N2C(C(=O)O)=C(COC(C)=O)CS[C@H]12)c1csc(N)n1; assay: as §1; outline: as §2
[14] = substrate: CO/N=C(\C(=O)N[C@@H]1C(=O)N2C(C(=O)O)=C(COC(N)=O)CS[C@H]12)c1ccco1; assay: as §1; outline: as §2
[15] = substrate: CO[C@@]1(NC(=O)C(C(=O)O)c2ccc(O)cc2)C(=O)N2C(C(=O)O)=C(CSc3nnnn3C)CO[C@@H]21; assay: as §1; outline: as §2
[16] = substrate: CO[C@@]1(NC(=O)Cc2cccs2)C(=O)N2C(C(=O)O)=C(COC(N)=O)CS[C@@H]21; assay: as §1; outline: as §2
[17] = substrate: C[C@@H](O)[C@H]1C(=O)N2C(C(=O)O)=C(SCCNC=N)C[C@H]12; assay: as §1; outline: as §2
[18] = substrate: C[C@@H](O)[C@H]1C(=O)N2C(C(=O)O)=C(S[C@@H]3CN[C@H](C(=O)N(C)C)C3)[C@H](C)[C@H]12; assay: as §1; outline: as §2
[19] = substrate: C[C@@H](O)[C@H]1C(=O)N2C(C(=O)O)=C(S[C@@H]3CN[C@H](C(=O)Nc4cccc(C(=O)O)c4)C3)[C@H](C)[C@H]12; assay: as §1; outline: as §2
[20] = substrate: C[C@H]1[C@H](NC(=O)/C(=N\OC(C)(C)C(=O)O)c2csc(N)n2)C(=O)N1S(=O)(=O)O; assay: as §1; outline: as §2
[21] = substrate: Cc1onc(-c2ccccc2)c1C(=O)N[C@@H]1C(=O)N2[C@@H]1SC(C)(C)[C@@H]2C(=O)O; assay: as §1; outline: as §2
[22] = substrate: O=C(Cc1cccs1)N[C@@H]1C(=O)N2C(C(=O)[O-])=C(C[n+]3ccccc3)CS[C@H]12; assay: as §1; outline: as §2

C[C@@H](O)[C@H]1C(=O)N2C(C(=O)O)=C(S[C@@H]3CN[C@H](C(=O)Nc4cccc(C(=O)O)c4)C3)[C@H](C)[C@H]12
MIC (Pseudomonas fluorescens [1]): > 16 µg/mL
MIC (Escherichia coli [2]): 0.25 µg/mL
MIC (Escherichia coli [3]): 0.12 µg/mL (≈ 0.252 µM)
Km (Pseudomonas fluorescens [4]): 10 µM
kcat (Pseudomonas fluorescens [4]): 2 s⁻¹

Cc1onc(-c2ccccc2)c1C(=O)N[C@@H]1C(=O)N2[C@@H]1SC(C)(C)[C@@H]2C(=O)O
Km (Pseudomonas fluorescens [4]): 110 µM
kcat (Pseudomonas fluorescens [4]): 15 s⁻¹

CCN1CCN(C(=O)N[C@@H](C(=O)N[C@@H]2C(=O)N3[C@@H]2SC(C)(C)[C@@H]3C(=O)O)c2ccccc2)C(=O)C1=O [PIPERACILLIN]
MIC (Pseudomonas fluorescens [1]): 4 µg/mL (≈ 7.73 µM)
MIC (Escherichia coli [2]): 256 µg/mL
MIC (Escherichia coli [3]): 1 µg/mL (≈ 1.93 µM)
Km (Pseudomonas fluorescens [4]): 175 µM
kcat (Pseudomonas fluorescens [4]): 40 s⁻¹

CC1(C)S[C@@H]2[C@H](NC(=O)[C@H](C(=O)O)c3ccsc3)C(=O)N2[C@H]1C(=O)O [TICARCILLIN]
MIC (Pseudomonas fluorescens [1]): > 256 µg/mL
MIC (Escherichia coli [2]): > 256 µg/mL
MIC (Escherichia coli [3]): 4 µg/mL (≈ 10.4 µM)
MIC (Pseudomonas fluorescens [5]): > 256 µg/mL
MIC (Escherichia coli [6]): 128 µg/mL
MIC (Escherichia coli [7]): 4 µg/mL
Km (Pseudomonas fluorescens [4]): 250 µM
kcat (Pseudomonas fluorescens [4]): 15 s⁻¹

CO/N=C(\C(=O)N[C@@H]1C(=O)N2C(C(=O)[O-])=C(C[N+]3(C)CCCC3)CS[C@H]12)c1csc(N)n1
MIC (Pseudomonas fluorescens [1]): > 16 µg/mL
MIC (Escherichia coli [2]): 0.12 µg/mL

CC(=O)OCC1=C(C(=O)O)N2C(=O)[C@@H](NC(=O)Cc3cccs3)[C@H]2SC1 [CEPHALOTHIN]
MIC (Pseudomonas fluorescens [1]): > 256 µg/mL
MIC (Escherichia coli [2]): 128 µg/mL
MIC (Escherichia coli [3]): 2 µg/mL (≈ 5.04 µM)
Km (Pseudomonas fluorescens [4]): 550 µM
kcat (Pseudomonas fluorescens [4]): 250 s⁻¹

CC1(C)S[C@@H]2[C@H](NC(=O)[C@H](N)c3ccc(O)cc3)C(=O)N2[C@H]1C(=O)O [AMOXICILLIN]
MIC (Pseudomonas fluorescens [1]): > 256 µg/mL
MIC (Escherichia coli [2]): > 256 µg/mL
MIC (Escherichia coli [3]): 4 µg/mL (≈ 10.9 µM)
MIC (Pseudomonas fluorescens [5]): > 256 µg/mL
MIC (Escherichia coli [6]): 16 µg/mL
MIC (Escherichia coli [7]): 4 µg/mL

C[C@@H](O)[C@H]1C(=O)N2C(C(=O)O)=C(S[C@@H]3CN[C@H](C(=O)N(C)C)C3)[C@H](C)[C@H]12 [MEROPENEM]
MIC (Pseudomonas fluorescens [1]): > 16 µg/mL
MIC (Escherichia coli [2]): 0.25 µg/mL
MIC (Escherichia coli [3]): 0.12 µg/mL (≈ 0.313 µM)
Km (Pseudomonas fluorescens [4]): 12 µM
kcat (Pseudomonas fluorescens [4]): 1 s⁻¹

CO[C@@]1(NC(=O)C(C(=O)O)c2ccc(O)cc2)C(=O)N2C(C(=O)O)=C(CSc3nnnn3C)CO[C@@H]21 (stereo partly drawn) [MOXALACTAM]
MIC (Pseudomonas fluorescens [1]): > 256 µg/mL
MIC (Escherichia coli [2]): 0.12 µg/mL
MIC (Escherichia coli [3]): 0.12 µg/mL (≈ 0.231 µM)
Km (Pseudomonas fluorescens [4]): 1700 µM
kcat (Pseudomonas fluorescens [4]): 3 s⁻¹

CO/N=C(\C(=O)N[C@@H]1C(=O)N2C(C(=O)O)=C(COC(N)=O)CS[C@H]12)c1ccco1 [CEFUROXIME]
MIC (Pseudomonas fluorescens [1]): > 256 µg/mL
MIC (Escherichia coli [2]): 16 µg/mL
MIC (Escherichia coli [3]): 0.5 µg/mL (≈ 1.18 µM)
Km (Pseudomonas fluorescens [4]): > 1000 µM
kcat (Pseudomonas fluorescens [4]): 9 s⁻¹

B1: Beta-lactamase (Pseudomonas fluorescens), D2WFL1 (protein)
chain: MARPSKLALSFSLLLPFLPFTSFAETWPQGDIARQKIVKLEKDFGGRIGVSAIDTGANRTFDFRADERFPLCSSFKGFLAGAVLSHSQQQEGLLEKRIDYKNRVMEPHSPISAQHSSTGMTVAQLAAAALQYSDNGATNLLLENVLGGPAGMTTFMRTLGDTTFRLDRWELELNSAIPGDDRDTSTPHAIARSLQKIALGEALQTAPRQQLVDWLIGNTTGGARIRAGVPVEWVVGDKTGTCGVYGTANDYAVIWPKTSAPIVLAIYTAKPNKEDKHSDAVIAEVTRAVLESFE
kcat/Km [8]: 500000 M⁻¹ s⁻¹
kcat/Km [9]: 660000 M⁻¹ s⁻¹
kcat/Km [10]: 60000 M⁻¹ s⁻¹
kcat/Km [11]: 160000 M⁻¹ s⁻¹
kcat/Km [12]: 210000 M⁻¹ s⁻¹
kcat/Km [13]: 9000 M⁻¹ s⁻¹
kcat/Km [14]: < 9000 M⁻¹ s⁻¹
kcat/Km [15]: 1000 M⁻¹ s⁻¹
kcat/Km [16]: 1000 M⁻¹ s⁻¹
kcat/Km [17]: 170000 M⁻¹ s⁻¹
kcat/Km [18]: 80000 M⁻¹ s⁻¹
kcat/Km [19]: 200000 M⁻¹ s⁻¹
kcat/Km [20]: < 35000 M⁻¹ s⁻¹
kcat/Km [21]: 100000 M⁻¹ s⁻¹
kcat/Km [22]: 220000 M⁻¹ s⁻¹
